Results as given in ChEMBL document CHEMBL4627292, “Diarylheptanoids with NO production inhibitory activity from Amomum kravanh” (Bioorg Med Chem Lett, 2020).

Tests used:
RAW264.7 = experiment: Antiinflammatory activity in mouse RAW264.7 cells assessed as inhibition of LPS-induced nitric oxide production preincubated for 1 hr followed by LPS stimulation and measured after 24 hrs by Griess reagent based assay; format: functional, cell-based
[1] = Cytotoxicity against mouse RAW264.7 cells assessed as cell survival at 100 uM after 24 hrs by MTT assay relative to control; format: cell-based; conditions: read-out: Activity
Summary of the method: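 RAW264.7 seeded 5 × 10^3/well for 24 h at 37 °C, 5% CO2. Samples dissolved in DMSO and diluted in DMEM to final 100 μM with 1% DMSO; 1% DMSO as solvent control, cell-free medium as blank. After 24 h, MTT added for 4 h; medium removed, formazan dissolved in DMSO, absorbance read at 490 nm. % inhibition computed relative to solvent control after blank subtraction.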

## COc1cc(C[C@@H](O)[C@@H]2C[C@@H](O)[C@@H](c3ccc(O)c(OC)c3)[C@H](c3ccc(O)c(OC)c3)O2)ccc1O
RAW264.7
  IC50: > 50 µM
[1]
  viability at 24 h, 100 µM: > 90%

## COc1cc(CC[C@H]2C[C@H](O)[C@@H](O)[C@@H](c3ccc(O)c(OC)c3)O2)ccc1O
RAW264.7
  IC50: 21.8 µM
[1]
  viability at 24 h, 100 µM: > 90%

## COc1cc(C(=O)C[C@H]2C[C@@H](O)C[C@@H](c3ccc(O)c(OC)c3)O2)ccc1O
RAW264.7
  IC50: 17.4 µM
[1]
  viability at 24 h, 100 µM: > 90%

## COc1cc(C[C@@H](O)[C@H]2C[C@H](O)[C@@H](c3ccc(O)c(OC)c3)[C@H](c3ccc(O)c(OC)c3)O2)ccc1O
RAW264.7
  IC50: > 50 µM
[1]
  viability at 24 h, 100 µM: > 90%

## COc1cc(C[C@H]2O[C@@H](CC(=O)c3ccc(O)c(OC)c3)C[C@H]2O)ccc1O
RAW264.7
  IC50: 26.5 µM
[1]
  viability at 24 h, 100 µM: > 90%

## COc1cc(CC[C@H]2C[C@H](O)[C@H](O)[C@@H](c3ccc(O)c(OC)c3)O2)ccc1O
RAW264.7
  IC50: > 50 µM
[1]
  viability at 24 h, 100 µM: > 90%

## COc1cc(C[C@@H](O)[C@@H]2C[C@@H](O)[C@@H](c3cc(OC)c(O)c(OC)c3)[C@H](c3ccc(O)c(OC)c3)O2)ccc1O
RAW264.7
  IC50: 23.6 µM
[1]
  viability at 24 h, 100 µM: > 90%

## COc1cc(C(=O)C[C@H]2C[C@H](O)C[C@@H](c3ccc(O)c(OC)c3)O2)ccc1O
RAW264.7
  IC50: > 50 µM
[1]
  viability at 24 h, 100 µM: > 90%

## COc1cc(C[C@H](O)[C@@H]2C[C@@H](O)C[C@H](c3ccc(O)c(OC)c3)O2)ccc1O
RAW264.7
  IC50: > 50 µM
[1]
  viability at 24 h, 100 µM: > 90%

## C[C@@H]1C[C@H]2[C@@H]3CCC4=CC(=O)C=C[C@]4(C)[C@@]3(F)[C@@H](O)C[C@]2(C)[C@@]1(O)C(=O)CO [DEXAMETHASONE]
RAW264.7
  IC50: 32.5 µM
